Measurements from ChEMBL document CHEMBL1124502, “Novel indolecarboxamidotetrazoles as potential antiallergy agents” (J Med Chem, 1989).

How the values were obtained:
[1] = target: T1, High affinity immunoglobulin epsilon receptor subunit alpha (Homo sapiens) (UniProt P12319); experiment: (§1) Inhibition of anti-IgE antibody-stimulated histamine release in human basophills at 33 uM; assay type: functional
T1 sequence (whole entry): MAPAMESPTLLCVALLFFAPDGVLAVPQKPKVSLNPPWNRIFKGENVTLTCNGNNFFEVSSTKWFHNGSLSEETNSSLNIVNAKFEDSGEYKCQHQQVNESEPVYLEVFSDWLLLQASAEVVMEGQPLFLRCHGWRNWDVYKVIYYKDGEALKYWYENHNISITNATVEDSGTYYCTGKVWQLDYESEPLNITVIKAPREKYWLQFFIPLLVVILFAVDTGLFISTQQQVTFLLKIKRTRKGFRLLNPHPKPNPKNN
Method in brief: (§2)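 Human leukocytes isolated after red-cell sedimentation, washed, suspended in buffer; preincubated with compound then challenged with anti-IgE. Released histamine measured by automated fluorometric assay; percent inhibition versus undrugged anti-IgE-challenged controls.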

[2] = target: T1, High affinity immunoglobulin epsilon receptor subunit alpha (Homo sapiens); experiment: (§3) Inhibition of anti-IgE antibody-stimulated histamine release in human basophills at 10 uM; assay type: functional; method in brief: as §2
Cavia porcellus [3] = species on record: Cavia porcellus; experiment: Inhibition of ovalbumin-stimulated histamine release in guinea pig lung, at 75 uM compound concentration; […]; assay type: functional
Homo sapiens [4] = species on record: Homo sapiens; experiment: Inhibition of anti-IgE antibody stimulated histamine release in human lung, at 75 uM compound concentration; […]; assay type: functional
Homo sapiens [5] = species on record: Homo sapiens; experiment: as §1; assay type: functional, organism-based; method in brief: as §2
Cavia porcellus [6] = species on record: Cavia porcellus; experiment: Inhibition of ovalbumin-stimulated histamine release in guinea pig lung; assay type: functional, organism-based
Cavia porcellus [7] = species on record: Cavia porcellus; experiment: Inhibition of ovalbumin stimulated histamine release in guinea pig lung
Homo sapiens [8] = species on record: Homo sapiens; experiment: Inhibition of anti-IgE antibody stimulated histamine release in human basophils; assay type: functional
Method in brief: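 Human leukocytes obtained after red-cell sedimentation, washed and suspended in buffer, preincubated with drug, then challenged with anti-IgE. Histamine quantified by automated fluorometric assay; percent inhibition vs nondrug anti-IgE-challenged controls. IC50 from threefold concentrations 1–100 μM.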

Homo sapiens [9] = species on record: Homo sapiens; experiment: Inhibition of anti-IgE antibody stimulated histamine release in human lung; assay type: functional, organism-based
Method in brief: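 Grossly normal human lung from lobectomy, dissected, chopped into 25–75-mg fragments, washed, held overnight in Tyrode's buffer at room temperature, rewashed. About 400 mg tissue at 37 °C in Tyrode's for 10 min, drug or vehicle added, 10 min later anti-IgE (final 3:1000), 30 min further incubation, supernatant sampled for histamine.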

Homo sapiens [10] = species on record: Homo sapiens; experiment: Inhibition of anti-IgE antibody-stimulated histamine release in human basophills at 33 uM; c = sample fluorescence interferes with the histamine assay; assay type: functional; method in brief: as §2
Homo sapiens [11] = species on record: Homo sapiens; experiment: as §3; assay type: functional; method in brief: as §2

inhibition [1] [%] | inhibition [2] [%] | Structure (SMILES) | further results
72 | 18 | CC(C)Oc1c(C(=O)Nc2nn[nH]n2)n(-c2ccccc2)c2ccc(Cl)cc12 | –
50 | 13 | COc1ccc2c(c1)c(SC(C)C)c(C(=O)Nc1nn[nH]n1)n2-c1ccccc1 | –
< 25 | – | Cc1ccc2c(c1)c(OC(C)C)c(C(=O)Nc1nn[nH]n1)n2-c1ccccc1 | –
33 | 7 | CC(C)Oc1c(C(=O)Nc2nn[nH]n2)n(-c2ccccc2)c2ccc(Br)cc12 | –
< 25 | – | COc1ccc(-n2c(C(=O)Nc3nn[nH]n3)c(OC(C)C)c3ccccc32)cc1 | –
< 25 | – | CCCc1c2oc(C(=O)O)cc(=O)c2cc2c(=O)cc(C(=O)O)n(CC)c12 [NEDOCROMIL] | Inhibition (Cavia porcellus [3]): <=25%; Inhibition (Homo sapiens [4]): <=25%
82 | 30 | COc1ccc2c(c1)c(Sc1ccccc1)c(C(=O)Nc1nn[nH]n1)n2-c1ccccc1 | –
< 25 | – | CC(C)Oc1c(C(=O)Nc2nn[nH]n2)n(-c2ccccc2)c2ccccc12 | –
45 | 18 | COc1ccc2c(c1)c(OC(C)C)c(C(=O)Nc1nn[nH]n1)n2C | –
< 25 | – | COc1ccc2c(c1)cc(C(=O)Nc1nn[nH]n1)n2-c1ccccc1 | –
84 | 43 | COc1ccc2c(c1)c(OCc1ccccc1)c(C(=O)Nc1nn[nH]n1)n2-c1ccccc1 | –
49 | 16 | COc1ccc(-n2c(C(=O)Nc3nn[nH]n3)c(OC(C)C)c3cc(OC)ccc32)cc1 | –
84 | 40 | CC(C)Oc1c(C(=O)Nc2nn[nH]n2)n(-c2ccccc2)c2cc(Cl)c(Cl)cc12 | –
– | – | COc1ccc2c(c1)c1oc(C(=O)Nc3nnn[nH]3)c(OC)c1n2-c1ccccc1.NC(N)=NCCC[C@H](N)C(=O)O | IC50 (Homo sapiens [5]): 8.5 µM; IC50 (Cavia porcellus [6]): 13.4 µM
82 | 46 | COc1ccc2c(c1)c(OC(C)C)c(C(=O)Nc1nn[nH]n1)n2-c1ccccc1 | IC50 (Cavia porcellus [7]): 26.7 µM; IC50 (Homo sapiens [8]): 15 µM; IC50 (Homo sapiens [9]): 16.6 µM
– | – | CCCCCCCCCOc1c(C(=O)Nc2nn[nH]n2)n(-c2ccccc2)c2ccc(OC)cc12 | inhibition (Homo sapiens [10]): Sample fluorescence interferes with histamine assay
< 25 | – | COc1ccc2c(c1)c(C(C)C)c(C(=O)Nc1nn[nH]n1)n2-c1ccccc1 | –

inhibition [1] [%] | inhibition [2] [%] | Structure (SMILES) | further results
62 | 17 | COc1ccc2[nH]c(C(=O)Nc3nn[nH]n3)c(OC(C)C)c2c1 | –
55 | 26 | CCOc1c(C(=O)Nc2nn[nH]n2)n(Cc2ccccc2)c2ccc(OC)cc12 | –
< 25 | – | COc1cccc2c1c(OC(C)C)c(C(=O)Nc1nn[nH]n1)n2-c1ccccc1 | –
73 | – | CCOc1c(C(=O)Nc2nn[nH]n2)n(-c2ccccc2)c2ccc(OC)cc12 | Inhibition (Homo sapiens [11]): 55%
< 25 | – | O=C([O-])c1cc(=O)c2c(OCC(O)COc3cccc4oc(C(=O)[O-])cc(=O)c34)cccc2o1.[Na+].[Na+] [CROMOLYN SODIUM] | Inhibition (Cavia porcellus [3]): <=25%; Inhibition (Homo sapiens [4]): <=25%
< 25 | – | COc1ccc2c(c1)c(O)c(C(=O)Nc1nn[nH]n1)n2-c1ccccc1 | –
< 25 | – | CC(C)Oc1c(C(=O)Nc2nn[nH]n2)n(-c2ccccc2)c2ccc(O)cc12 | –
74 | 46 | COc1ccc2c(c1)c(OC)c(C(=O)Nc1nn[nH]n1)n2-c1ccccc1 | –
66 | 20 | COc1ccc2c(c1)c(SC)c(C(=O)Nc1nn[nH]n1)n2-c1ccccc1 | –
66 | 65 | CC(C)Oc1c(C(=O)Nc2nn[nH]n2)n(-c2ccccc2)c2ccc(OCc3ccccc3)cc12 | –
< 25 | – | COc1ccc2c(c1)c(Oc1ccc([N+](=O)[O-])cc1)c(C(=O)Nc1nn[nH]n1)n2-c1ccccc1 | –
37 | 25 | COc1ccc2c(c1)c(OC(C)C)c(-c1nn[nH]n1)n2-c1ccccc1 | –
< 25 | – | O=C(Nc1nn[nH]n1)c1c(OCc2ccccc2)c2ccccc2n1-c1ccccc1 | –
46 | 7 | CCOc1c(C(=O)Nc2nn[nH]n2)[nH]c2ccc(OC)cc12 | –
< 25 | – | COc1ccc2c(c1)c(S(C)(=O)=O)c(C(=O)Nc1nn[nH]n1)n2-c1ccccc1 | –
50 | 24 | COc1ccc2c(OC(C)C)c(C(=O)Nc3nn[nH]n3)n(-c3ccccc3)c2c1 | –
69 | 61 | COc1ccc2c(c1)c(OC(C)C)c(C(=O)Nc1nn[nH]n1)n2Cc1ccccc1 | –
